Test results from ChEMBL document CHEMBL4414566, “Cytotoxicity and Anti-inflammatory Properties of Apigenin-Derived Isolaxifolin” (J Nat Prod, 2019).
Calls of active or inactive are those of the source. The rule behind the calls is not given here.

What was measured:
RAW264.7 [1] = assay: Antiinflammatory activity against LPS-activated mouse RAW264.7 cells assessed as reduction in TNFalpha mRNA expression at 3.1 uM preincubated with LPS for 24 hrs followed by compound addition and measured after 24 hrs by qRT-PCR analysis; format: functional, cell-based
How it was run: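 RAW 264.7 cells (DMEM, 10% FBS, 37 °C, 5% CO2) seeded at 1 × 10^5/well and held 4 h. LPS 1.0 μg/mL was added for 24 h, then medium was replaced with test agent (0.8, 1.6, 3.1 μM or 2.3, 4.6, 9.2 μM) for 24 h. TNF-α and IL-6 transcripts were quantified by real-time qPCR against GAPDH. Triplicates, mean ± SD.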

RAW264.7 [2] = assay: Inhibition of nitric oxide production in mouse RAW264.7 cells at 0.8 to 3.1 uM measured after 24 hrs by griess reagent based assay; format: functional, cell-based
MCF7 = assay: Antiproliferative activity against human MCF7 cells assessed as cell viability at 24.2 uM incubated for 48 hrs by methylene blue assay relative to control; format: functional; conditions: MCF7, 48 h, read-out: Activity
How it was run: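 MDA-MB-231, MCF-7, HepG2 and LNCaP cells were grown in DMEM; HCT-116 and LO-2 in RPMI-1640; all with 10% FBS at 37 °C, 5% CO2. Cells seeded at 1.5 × 10^5 cells/mL and incubated overnight (~12 h), then exposed to 6.2–30.9 μM or 23.1–185.0 μM (final DMSO <0.1%) for 48 h. Read by methylene blue staining; viability = Abs treated/Abs untreated × 100%, triplicate.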

MDA-MB-231 = assay: Induction of cell cycle arrest in human MDA-MB-231 cells assessed as accumulation of cells at S phase at 8.6 uM incubated for 48 hrs by PI/RNase staining based flow cytometric analysis (reference value: 39.2%); format: functional
How it was run: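 Cell-cycle analysis: MDA-MB-231 cells were preincubated 24 h, then treated with 8.6, 12.4 or 17.3 μM for 48 h. Cells were pelleted, fixed in 75% ethanol at −20 °C overnight, and stained with PI/RNase for 15 min in the dark at ambient temperature. About 10 000 cells per well were analyzed by flow cytometry for DNA content.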

With `CC(C)=CCc1c2c(c(O)c3c(=O)cc(-c4ccc(O)cc4)oc13)C=CC(C)(C)O2` [LAXIFOLIN] the Activity (RAW264.7 [1]) was “Active”, the inhibition (RAW264.7 [2]) was “Active” and the viability at 24.2 µM (MCF7) was 20%. It also gave an Activity (MDA-MB-231) of 29.5%.
